Assay outcomes (PubChem)
UHRF1 MBD2 ctr = blocks human UHRF1 binding to methylated DNA; Q96T88; UHRF1 binding to methylated oligo, TR-FRET; inhibition, % at 4.4 µM; 370,000 compounds, 0.75% hits; AID 687016; in the data active means inhibition above about 21%;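 further: UHRF1 SRA domain binding a hemimethylated CpG hairpin DNA probe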
MBD2 DNA inh = blocks human MBD2 binding to methylated DNA; 370,000 compounds, 0.31% hits; Q9UBB5; AID 686964; inhibition, % at 4.4 µM; TR-FRET, MBD2 binding to methylated oligonucleotide; in the data active means inhibition above about 13%
Target sequence (Q9UBB5 whole entry, looked up): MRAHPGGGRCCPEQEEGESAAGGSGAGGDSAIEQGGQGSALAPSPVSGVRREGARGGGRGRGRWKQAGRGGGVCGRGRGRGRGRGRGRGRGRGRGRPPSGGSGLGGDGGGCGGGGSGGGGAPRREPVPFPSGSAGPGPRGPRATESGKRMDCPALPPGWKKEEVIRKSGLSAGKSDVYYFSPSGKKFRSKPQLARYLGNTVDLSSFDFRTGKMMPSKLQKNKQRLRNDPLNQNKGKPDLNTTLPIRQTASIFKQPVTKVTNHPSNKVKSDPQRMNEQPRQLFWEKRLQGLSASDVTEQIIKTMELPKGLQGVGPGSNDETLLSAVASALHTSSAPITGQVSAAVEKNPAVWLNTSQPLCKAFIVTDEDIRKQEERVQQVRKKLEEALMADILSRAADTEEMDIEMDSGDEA
TDP2 absorb = TDP2 (human) inhibition, absorbance primary screen; 370,000 compounds, 0.34% hits; inhibition, % at 12.8 µM; AID 720702; O95551; recombinant TDP2, T5PNP hydrolysis, p-nitrophenol absorbance 415 nm;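 active means inhibition above the mean of all tested compounds plus 3 SD, set per campaign, cut at about 25% in these data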
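test system = human TDP2 enzyme | input = TDP2 enzyme at 120 nM final | medium = 50 mM Tris-HCl pH 7.5 with Mg2+, KCl, DTT, BSA | also added = T5PNP substrate, 5 mM | times = 2 h at 37 °C | technique = epi absorbance | benchmarks = high control without enzyme, low control DMSO plus TDP2 | replication = each compound tested once, singlicate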
Rin1 Abl inh = inhibitors of human Rin1-Abl protein interaction | P00519+Q13671 | TR-FRET Rin1/Abl binding, biochemical | inhibition, % at 7.35 µM | 360,000 compounds, 0.4% hits; in the data active means inhibition above about 5%, passing the limit was not always enough
LEDGF integ inh = blocks HIV-1 LEDGF/p75-dependent DNA integration | TR-FRET IN-LEDGF/p75 DNA integration, Eu/Cy5 | inhibition, % at 3.7 µM | 370,000 compounds, 0.64% hits;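 active means inhibition above the screen-wide mean plus 3 SD, cut at about 13% in these data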;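 further: signal is the Cy5 over europium emission ratio at 671 and 618 nm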
Numbers stand for hits; 0 = inactive; - = not tested or not shown. Sampled rows, rich in hits. Any-hit rate of the full collection: about 1.9%.

SMILES	UHRF1 MBD2 ctr	MBD2 DNA inh	TDP2 absorb	Rin1 Abl inh	LEDGF integ inh
Cc1cc(=O)oc2n[nH]c(-c3ccccc3)c12	0	0	0	0	0
COCC(=O)N1CCC(C(=O)NC2CCCc3ccccc32)CC1 (configuration not stated)	0	0	0	-	0
CCN(CC(=O)NCC1CCCO1)S(=O)(=O)c1ccc2ccccc2c1 (configuration not stated)	0	0	0	0	0
Nc1[nH]c2cc(C(F)(F)F)ccc2c1C(=O)N1CCN(CCc2ccccc2)CC1	0	0	0	-	0
CCCn1c2ccc(C)cc2c2nnc(SCCN3CCOCC3)nc21	0	0	0	0	0
CN(C)c1ccc(C=c2c3cc(O)ccc3n3c2cc(-c2ccccc2)[n+]3C)cc1	31	0	0	0	0
Cc1ccc(NC(=O)CN2C(=O)S/C(=C/c3ccc(-c4cccc(C(=O)O)c4)o3)C2=O)cc1	23.0	0	0	0	0
Cc1ccc(NC(=O)OCCCN2C(=O)CCC23CCC(C)CC3)cc1 (configuration not stated)	0	0	0	-	0
CCC(C)COC(c1ccccc1)(c1ccccc1)C(Oc1nc(C)cc(C)n1)C(=O)O (configuration not stated)	41.3	0	0	0	0
COc1cccc2sc3ccc(NCCC4CCCN4C)cc3c(=O)c12 (configuration not stated)	0	0	0	0	0
C#CCn1c2ccccc2c2nc3ccccc3nc21	23	0	0	0	0
Cc1ccc(C(=O)O)cc1-c1ccc(/C=C2\SC(=O)N(CC(=O)Nc3ccccc3)C2=O)o1	22.3	0	0	0	0
CC(=O)C1(C(=O)N2CCOCC2)CC(c2ccccc2C(F)(F)F)=NO1 (configuration not stated)	0	0	0	-	0
O=C(CSc1nnc(-c2ccco2)o1)c1ccccc1	0	0	0	0	0
COc1ccc(OCc2cc(C(=O)NC(C)Cn3cncn3)no2)c(Cl)c1 (configuration not stated)	27	0	0	0	0
Cc1c(C)n(Cc2ccc(-c3ccccc3C(=O)O)cc2)c2ccc(C(=O)N[C@@H](C)c3ccc(Br)cc3)cc12	0	0	0	-	0
CC(C)(C)SCCNS(=O)(=O)c1ccc(F)cc1	24	0	0	0	0
O=C(Cc1ccc(NC(=O)C2CCCN(C(=O)C3CC3)C2)cc1)Nc1ccc(C(=O)N2CCOCC2)cc1 (configuration not stated)	0	0	0	0	0
O=C1C=C(c2ccccc2Oc2ccccc2)C[C@@H](c2ccc(F)cc2)C1	22	0	0	0	0
COc1ccc(CCNS(=O)(=O)c2cc3c4c(c2)CC(=O)N4CCC3)cc1	26	0	0	0	0
COc1cccc(N2CC(O)=C(c3nc4ccccc4s3)C2=N)c1	23	0	0	0	0
COC(=O)CSc1ncnc2c1sc1nc(N3CCOCC3)c3c(c12)CCCC3	0	0	0	0	0
COc1ccc(-n2c(N)c(C(=O)NCc3ccco3)c3nc4ccccc4nc32)cc1OC	47.0	0	0	0	0
COC(=O)C1CN(Cc2cn(CCC3OCCO3)nn2)CCS(=O)(=O)N1Cc1ccc(F)cc1 (configuration not stated)	0	0	0	-	0
CCn1c2ccccc2c2cc(NC(=O)COC(=O)c3ccc(F)cc3Cl)ccc21	0	0	0	-	0
SMILES	UHRF1 MBD2 ctr	MBD2 DNA inh	TDP2 absorb	Rin1 Abl inh	LEDGF integ inh
COc1ccc2c(CC(=O)OCC(=O)Nc3sc4c(c3C#N)CCC(C)C4)coc2c1 (configuration not stated)	41	0	0	0	0
CON(C)C(=O)[C@H]1C[C@@H]2[C@H](C[C@@H](c3ccccc3)[C@H]1C)N(c1ccc(F)cc1)C(=O)N2CCCOc1ccccc1	0	0	0	-	0
COc1ccc(C2C(C(=O)Nc3cc(Cl)ccc3F)CCC(=O)N2c2ccc(OC)cc2)cc1 (configuration not stated)	0	0	0	-	0
O=C(Nc1ccccc1)/C(=C/c1ccc2c(c1)OCO2)NC(=O)c1ccco1	21	0	0	0	0
COc1ccc(C(=O)NNC(=O)CCCCC(=O)NNC(=O)c2ccc(OC)cc2)cc1	22	0	0	0	0
NC(=O)C1CCN(c2nc(-c3ccc4c(c3)OCCCO4)cs2)CC1	0	0	0	-	0
CC(=O)O[C@@H]1CCC[C@@]2(C(=O)Nc3ccccc32)[C@H]1NC(=O)C(C)C	0	0	0	-	0
COc1ccccc1C(=O)NCc1n[nH]c(=S)n1Cc1ccccc1	44	0	0	0	0
Cc1ncc(CN2CCCC(C(=O)Nc3ccc(-c4cscn4)cc3)C2)cn1 (configuration not stated)	0	0	0	0	0
O=c1oc(-c2ccccc2)cc(Cl)c1Cl	0	0	27	0	0
Nc1cccc(S(=O)(=O)N2CCCN(S(=O)(=O)c3ccc4c(c3)OCCO4)CC2)c1	0	0	0	-	0
CCC[C@H]1[C@@H](N(C)CC2CCCCC2)CC[C@@]23CCCN2C(=O)CCC[C@@H]13	0	0	0	-	0
COc1ccc(-c2sc3ccccc3c2-c2ccc(O)cc2)cc1	0	0	0	0	0
COc1cc2c(cc1OC)CN(C(=O)c1ccc(Br)o1)CC2	0	0	0	0	0
C=C(C)CN=CC1(C)CCC(C)=CO1 (configuration not stated)	37	0	0	0	0
CCOc1ccccc1N(CC(=O)NC1CCCCC1)C(=O)c1nsc(Cl)c1Cl	22	0	0	0	0
O=C(CSc1nc2nn(-c3ccccc3)c(=O)c-2c2n1CCCCC2)c1ccc(O)c(O)c1	-	-	-	16	-
CCCSc1nc2cc(C)c(C)cc2n1CC(C)O (configuration not stated)	22.0	0	0	0	0
COc1cccc(NC(=O)CN(C)C(=O)CNC(=O)c2sc3ccccc3c2Cl)c1	21	0	0	0	0
O=C(Nc1cccc(NC(=O)c2ccccc2Cl)c1)c1ccc(F)cc1	27	0	0	0	0
COc1ccc(CN2CCC(Oc3cc(C(=O)NC4CC4)ccc3OC)CC2)c(O)c1	0	0	0	0	0
COc1ccc(-n2nc(C(=O)NCc3ccco3)c3c4ccccc4n(C)c3c2=O)cc1	31	0	0	0	0
COC(=O)c1cccc(OC[C@@H](O)CN2CCC(C(O)(c3ccccc3)c3ccccc3)CC2)c1	0	0	0	-	0
CCCCN1CN2Cc3ccccc3C2CS1(=O)=O (configuration not stated)	0	0	0	-	0
Cc1nnc(SCC(=O)NCc2ccccc2Cl)[nH]c1=O	20.9	0	0	0	0
CC1(C)OC2CC3C4CC=C5CC(O)CCC5(C)C4CCC3(C)C2(C(=O)CO)O1 (configuration not stated)	0	0	0	0	0
COc1cc(C(=O)c2ccccc2)c(OC)cc1C(=O)Nc1ccc(O)cc1	27	0	0	0	0
CCOC(=O)C1CCCN(C(=O)c2ccc(Cl)cc2)C1 (configuration not stated)	0	0	0	0	0
Nc1c(C(=O)NCc2ccco2)c2nc3ccccc3nc2n1CCc1ccc(F)cc1	0	0	0	15.4	0
OC[C@@H]1CN(Cc2ccncc2)C[C@H](n2cnc3c(NC4CC4)ncnc32)O1	0	0	0	0	0
